Results: ChEMBL document CHEMBL1152649, “Synthesis, cytotoxicity and human telomerase inhibition activities of a series of 1,2-heteroannelated anthraquinones and anthra[1,2-d]imidazole-6,11-dione homologues” (2009)

Columns and labels:
Assay type in all cases: functional
HCC 2998 = experiment: Growth inhibition of human HCC2998 cells
Outline: (§1)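 NCI 60 cancer cell line screen run per the Developmental Therapeutics Program protocol. Dose–response curves were plotted against log10 drug concentration for each cell line within its subpanel, and mean graph midpoint values were calculated.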

IGROV-1 [1] = experiment: Growth inhibition of human IGROV1 cells; outline: as §1
M14 = experiment: Growth inhibition of human M14 cells; outline: as §1
NCI-H322M = experiment: Growth inhibition of human NCI-H322M cells; outline: as §1
SK-OV-3 = experiment: Growth inhibition of human SKOV3 cells
Outline: (§2)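 Assayed in the NCI 60 human cancer cell line panel under the Developmental Therapeutics Program protocol. For each line, dose–response curves were plotted against log10 drug concentration. In the one-dose screen at 10^-5 M, growth was given as percent of untreated control cells, and mean graph midpoint values were averaged.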

MDA-MB-231 = experiment: Growth inhibition of human MDA-MB-231 cells; outline: as §1
CCRF-CEM = experiment: Growth inhibition of human CCRF-CEM cells; outline: as §1
MDA-MB-435 = experiment: Growth inhibition of human MDA-MB-435 cells; outline: as §1
RXF 393 [2] = experiment: Growth inhibition of human RXF393 cells; outline: as §2
UACC-62 = experiment: Growth inhibition of human UACC62 cells; outline: as §2
OVCAR-4 = experiment: Growth inhibition of human OVCAR4 cells; outline: as §1
UO-31 = experiment: Growth inhibition of human UO31 cells; outline: as §2
CAKI-1 = experiment: Growth inhibition of human Caki1 cells; outline: as §1
SNB-19 = experiment: Growth inhibition of human SNB19 cells; outline: as §2
NCI-H522 = experiment: Growth inhibition of human NCI-H522 cells; outline: as §1
SN12C = experiment: Growth inhibition of human SN12C cells; outline: as §2
HT-29 = experiment: Growth inhibition of human HT-29 cells; outline: as §1
[3] = Growth inhibition of human […] cells; outline: as §2
786-0 = experiment: Growth inhibition of human 786-0 cells; outline: as §1
DU-145 = experiment: Growth inhibition of human DU145 cells; outline: as §1
SK-MEL-2 = experiment: Growth inhibition of human SK-MEL-2 cells; outline: as §2
NCI/ADR-RES = experiment: Growth inhibition of human NCI/ADR-RES cells; outline: as §1
SK-MEL-28 = experiment: Growth inhibition of human SK-MEL-28 cells; outline: as §2
SW-620 = experiment: Growth inhibition of human SW620 cells; outline: as §2
HL-60(TB) = experiment: Growth inhibition of human HL-60(TB) cells
Outline: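 NCI 60-cell-line panel run under the Developmental Therapeutics Program protocol. Dose-response curves are plotted against log10 drug concentration for each cell line within its subpanel, and GI50 is read from these curves.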

HCT-116 = experiment: Growth inhibition of human HCT116 cells; outline: as §1
IGROV-1 [4] = experiment: Antiproliferative activity against human IGROV1 cells assessed as cell growth at 10 uM; details: read-out: Activity
Outline: (§3)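 NCI 60 cell line panel, single-dose screen (10^-5 M) run by the developmental therapeutics program protocol. Results are given as growth percent of treated cells relative to untreated control cells for each line.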

[5] = Growth inhibition of human Hs 578T cells; outline: as §1
SF-295 = experiment: Growth inhibition of human SF295 cells; outline: as §2
NCI-H23 = experiment: Growth inhibition of human NCI-H23 cells; outline: as §1
Malme-3M = experiment: Growth inhibition of human MALME-3M cells; outline: as §1
EKVX = experiment: Growth inhibition of human EKVX cells; outline: as §1
RXF 393 [6] = experiment: Antiproliferative activity against human RXF393 cells assessed as cell growth at 10 uM; details: read-out: Activity; outline: as §3
NCI-H460 = experiment: Growth inhibition of human NCI-H460 cells; outline: as §1
COLO 205 = experiment: Growth inhibition of human COLO205 cells; outline: as §1
[7] = read-out: LC50 (the source's name)

## O=C1c2ccccc2C(=O)c2c1ccc1nsnc21
HCC 2998
  GI50: 16.4 µM
  TGI: 33.1 µM
HCC 2998; [7]
  CC50: 66.6 µM
IGROV-1 [1]
  GI50: 1.36 µM
  TGI: 2.94 µM
IGROV-1 [1]; [7]
  CC50: 6.35 µM
M14
  GI50: 2.15 µM
  TGI: 4.85 µM
M14; [7]
  CC50: > 100 µM
NCI-H322M
  GI50: 17.4 µM
  TGI: 47.8 µM
NCI-H322M; [7]
  CC50: > 100 µM
SK-OV-3
  GI50: 7.71 µM
  TGI: 22.5 µM
SK-OV-3; [7]
  CC50: 53.4 µM
MDA-MB-231
  GI50: 1.75 µM
  LC50 (concentration killing 50% of cells): > 100 µM
  TGI: 5.9 µM
CCRF-CEM
  GI50: 1.08 µM
  TGI: 4.1 µM
CCRF-CEM; [7]
  CC50: > 100 µM
MDA-MB-435
  GI50: 1.91 µM
  TGI: 3.31 µM
MDA-MB-435; [7]
  CC50: 5.76 µM
RXF 393 [2]
  GI50: 1.75 µM
  TGI: 4.4 µM
RXF 393 [2]; [7]
  CC50: 14.6 µM
UACC-62
  GI50: 1.45 µM
  TGI: 2.9 µM
UACC-62; [7]
  CC50: 5.79 µM
OVCAR-4
  GI50: 0.65 µM
  TGI: 2.17 µM
OVCAR-4; [7]
  CC50: 5.57 µM
UO-31
  GI50: 1.62 µM
  TGI: 3.12 µM
UO-31; [7]
  CC50: 6.01 µM
CAKI-1
  GI50: 1.61 µM
  TGI: 2.96 µM
CAKI-1; [7]
  CC50: 5.44 µM
SNB-19
  GI50: 2.28 µM
  TGI: 5.82 µM
SNB-19; [7]
  CC50: 26 µM
NCI-H522
  GI50: 1.66 µM
  TGI: 3.93 µM
NCI-H522; [7]
  CC50: 9.31 µM
SN12C
  GI50: 1.33 µM
  TGI: 3.17 µM
SN12C; [7]
  CC50: 7.56 µM
HT-29
  GI50: 13.4 µM
  TGI: 50.4 µM
HT-29; [7]
  CC50: > 100 µM
[3]
  GI50: 1.18 µM
  TGI: 3.46 µM
[3]; [7]
  CC50: > 100 µM
786-0
  GI50: 6.17 µM
  TGI: 19.3 µM
786-0; [7]
  CC50: 50.4 µM
DU-145
  GI50: 1.67 µM
  TGI: 3.24 µM
DU-145; [7]
  CC50: 6.27 µM
SK-MEL-2
  GI50: 1.68 µM
  TGI: 4.22 µM
SK-MEL-2; [7]
  CC50: 22.5 µM
NCI/ADR-RES
  GI50: 1.86 µM
  TGI: 12.6 µM
NCI/ADR-RES; [7]
  CC50: > 100 µM
SK-MEL-28
  GI50: 1.85 µM
  TGI: 3.38 µM
SK-MEL-28; [7]
  CC50: 6.18 µM
SW-620
  GI50: 1.79 µM
  TGI: 3.5 µM
SW-620; [7]
  CC50: 6.84 µM
HL-60(TB)
  GI50: 0.16 µM
  TGI: 0.4 µM
HL-60(TB); [7]
  CC50: 0.99 µM
HCT-116
  GI50: 1.93 µM
  TGI: 5.4 µM
HCT-116; [7]
  CC50: > 100 µM
IGROV-1 [4]
  growth at 10 µM: -88.3%
[5]
  GI50: 1.41 µM
  LC50: 56 µM
  TGI: 5.02 µM
SF-295
  GI50: 1.9 µM
  TGI: 4.04 µM
SF-295; [7]
  CC50: 8.56 µM
NCI-H23
  GI50: 1.44 µM
  TGI: 6.04 µM
NCI-H23; [7]
  CC50: > 100 µM
Malme-3M
  GI50: 1.66 µM
  TGI: 3.15 µM
Malme-3M; [7]
  CC50: 5.96 µM
EKVX
  GI50: 1.55 µM
  TGI: 3.45 µM
EKVX; [7]
  CC50: 7.66 µM
RXF 393 [6]
  growth at 10 µM: 20.1%
NCI-H460
  GI50: 3.27 µM
  TGI: 14.3 µM
NCI-H460; [7]
  CC50: 47.3 µM
COLO 205
  GI50: 13.4 µM
  TGI: 28.9 µM
COLO 205; [7]
  CC50: 62.4 µM
